Activity calls are given as the source filed them. No cut-off for these calls is given here.
Columns and labels:
Monocyte = test: Cytotoxicity against human monocytes assessed as reduction in LDH release at 1 to 10 uM after 2 to 24 hrs by CytoTox96 nonradioactive assay; type: cell-based; conditions: dose lower 1 µM, time lower 2 hrs, dose upper 10 µM, time upper 24 hrs
How it was run: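 Monocytes at 4 × 10^5/mL in monocyte medium treated 2 or 24 h at 37 °C, 5% CO2, with 0.1% DMSO vehicle. LDH release measured by CytoTox 96 kit, with Triton X-100 (0.8%) defining maximum release.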

Mus musculus = test: Antiinflammatory activity in zymosan-induced CD-1 mouse peritonitis model assessed as reduction in LTC4 level at 3 mg/kg, po preincubated with compound for 60 mins followed by zymosan addition and measured after 30 mins by ELISA; type: functional, organism-based; conditions: time 90.0 min
How it was run: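 Oral dosing at 3 mg/kg in zymosan-induced peritonitis; mice killed 30 min after zymosan; LTC4 in peritoneal exudate measured by ELISA; two-tailed unpaired t-test of log data.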

Row | Compound | Activity (Monocyte) | Activity (Mus musculus)
1 | Cc1c(C)c2c(c(C)c1O)CC[C@@](C)(CCCC(C)CCCC(C)CCCC(C)C(=O)O)O2 (some centres not stated) | Non-Toxic | –
2 | CC(c1cc2ccccc2s1)N(O)C(N)=O (configuration not stated) | – | inactive

From ChEMBL document CHEMBL4834471 (J Med Chem, 2021)
